Several values for one entry are separate records, joined by “and”; a condition that tells them apart may be missing. Identical values can stand only once.
Test system: HEK-293T
Assay: Multiplex assay against HEK293T
Format: toxicity, cell-based
Settings: human
How it was run: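 Compound was added to live cells that had been stained at seeding with Hoechst33342, BioTracker Green Microtubule Cytoskeleton Dye, MitoTracker Red and Annexin V Alexa Fluor 680, and imaging followed on a CQ1 microscope at 37°C and 5% CO2. CellPathfinder machine-learning gating divided cells into Hoechst high-intensity objects or normal cells, normal cells into healthy, pyknosed or fragmented nuclei, and pyknosed cells into mitotic or apoptotic. Tubulin, mitochondrial-mass and membrane-permeability phenotypes are per cents of healthy-nucleus cells.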

[1] = 12 h, 1 µM, compound concentration 1 uM
[2] = 12 h, 10 µM, compound concentration 10 uM
[3] = 24 h, 1 µM, compound concentration 1 uM
[4] = 24 h, 10 µM, compound concentration 10 uM
[5] = 48 h, 1 µM, compound concentration 1 uM
[6] = 48 h, 10 µM, compound concentration 10 uM

Cc1c(Cc2ccc3ccccc3n2)c2cc(F)ccc2n1CC(=O)O [TIMAPIPRANT]
Population Apoptotic (%) [1]: 42% | Population Fragmented Nuclei (%) [1]: 7% and 6% | Population Healthy Nuclei (%) [1]: 80% | Population Hoechst High Intensity Objects (%) [1]: 10% and 7% | Population Membrane Permeable-Phenotype (%) [1]: 0% | Population Mitochondria Different-Phenotype (%) [1]: 36% and 55% | Population Mitotic Cells (%) [1]: 57% | Population Normal (%) [1]: 89% and 92% | Population Pyknosed Nuclei (%) [1]: 11% and 12% | Population Tubulin-Different-Phenotype (%) [1]: 20% and 16% | Total Cell Count [1]: 394 and 280 | Population Apoptotic (%) [2]: 32% and 33% | Population Fragmented Nuclei (%) [2]: 7% and 6% | Population Healthy Nuclei (%) [2]: 78% | Population Hoechst High Intensity Objects (%) [2]: 6% and 5% | Population Membrane Permeable-Phenotype (%) [2]: 0% | Population Mitochondria Different-Phenotype (%) [2]: 55% and 63% | Population Mitotic Cells (%) [2]: 67% and 66% | Population Normal (%) [2]: 93% and 94% | Population Pyknosed Nuclei (%) [2]: 14% and 15% | Population Tubulin-Different-Phenotype (%) [2]: 38% and 28% | Total Cell Count [2]: 434 and 354 | Population Apoptotic (%) [3]: 31% and 53% | Population Fragmented Nuclei (%) [3]: 10% and 7% | Population Healthy Nuclei (%) [3]: 81% and 83% | Population Hoechst High Intensity Objects (%) [3]: 4% and 5% | Population Membrane Permeable-Phenotype (%) [3]: 1% and 0% | Population Mitochondria Different-Phenotype (%) [3]: 20% and 38% | Population Mitotic Cells (%) [3]: 68% and 46% | Population Normal (%) [3]: 95% and 94% | Population Pyknosed Nuclei (%) [3]: 8% | Population Tubulin-Different-Phenotype (%) [3]: 15% | Total Cell Count [3]: 516 and 381 | Population Apoptotic (%) [4]: 32% and 37% | Population Fragmented Nuclei (%) [4]: 7% and 12% | Population Healthy Nuclei (%) [4]: 78% and 77% | Population Hoechst High Intensity Objects (%) [4]: 4% and 5% | Population Membrane Permeable-Phenotype (%) [4]: 0% | Population Mitochondria Different-Phenotype (%) [4]: 31% and 44% | Population Mitotic Cells (%) [4]: 67% and 62% | Population Normal (%) [4]: 95% and 94% | Population Pyknosed Nuclei (%) [4]: 13% and 10% | Population Tubulin-Different-Phenotype (%) [4]: 28% and 20% | Total Cell Count [4]: 560 and 475 | Population Apoptotic (%) [5]: 26% and 17% | Population Fragmented Nuclei (%) [5]: 13% and 15% | Population Healthy Nuclei (%) [5]: 78% and 76% | Population Hoechst High Intensity Objects (%) [5]: 2% and 3% | Population Membrane Permeable-Phenotype (%) [5]: 1% and 0% | Population Mitochondria Different-Phenotype (%) [5]: 9% and 25% | Population Mitotic Cells (%) [5]: 73% and 82% | Population Normal (%) [5]: 97% and 96% | Population Pyknosed Nuclei (%) [5]: 8% | Population Tubulin-Different-Phenotype (%) [5]: 6% and 12% | Total Cell Count [5]: 799 and 566 | Population Apoptotic (%) [6]: 33% and 36% | Population Fragmented Nuclei (%) [6]: 10% and 14% | Population Healthy Nuclei (%) [6]: 79% and 78% | Population Hoechst High Intensity Objects (%) [6]: 4% | Population Membrane Permeable-Phenotype (%) [6]: 1% and 0% | Population Mitochondria Different-Phenotype (%) [6]: 24% and 33% | Population Mitotic Cells (%) [6]: 66% and 63% | Population Normal (%) [6]: 95% | Population Pyknosed Nuclei (%) [6]: 9% and 6% | Population Tubulin-Different-Phenotype (%) [6]: 17% and 16% | Total Cell Count [6]: 752 and 630

Cc1cc(Nc2ncc(Cl)c(Nc3ccccc3S(=O)(=O)C(C)C)n2)c(OC(C)C)cc1C1CCNCC1 [CERITINIB]
Population Apoptotic (%) [1]: 15.93% and 15.13% | Population Fragmented Nuclei (%) [1]: 1.92% and 4.62% | Population Hoechst High Intensity Objects (%) [1]: 1.88% and 0.76% | Population Membrane Permeable-Phenotype (%) [1]: 1.35% and 0% | Population Mitochondria Different-Phenotype (%) [1]: 32.43% and 80% | Population Mitotic Cells (%) [1]: 84.07% and 84.87% | Population Normal (%) [1]: 98.12% and 99.24% | Population Pyknosed Nuclei (%) [1]: 69.73% and 91.54% | Population Tubulin-Different-Phenotype (%) [1]: 50% and 80% | Total Cell Count [1]: 266 and 131 | Population Apoptotic (%) [2]: 30.99% and 76.42% | Population Fragmented Nuclei (%) [2]: 1.54% and 6.06% | Population Healthy Nuclei (%) [2]: 2.15% and 0.76% | Population Hoechst High Intensity Objects (%) [2]: 1.22% and 0% | Population Membrane Permeable-Phenotype (%) [2]: 0% | Population Mitotic Cells (%) [2]: 69.01% and 23.58% | Population Normal (%) [2]: 98.78% and 100% | Population Pyknosed Nuclei (%) [2]: 96.31% and 93.18% | Total Cell Count [2]: 329 and 132 | Population Apoptotic (%) [3]: 45.74% and 45.87% | Population Fragmented Nuclei (%) [3]: 2.55% and 3.68% | Population Hoechst High Intensity Objects (%) [3]: 0% and 0.73% | Population Membrane Permeable-Phenotype (%) [3]: 0% | Population Mitochondria Different-Phenotype (%) [3]: 64.49% and 77.27% | Population Mitotic Cells (%) [3]: 54.26% and 54.13% | Population Normal (%) [3]: 100% and 99.27% | Population Pyknosed Nuclei (%) [3]: 47.08% and 80.15% | Population Tubulin-Different-Phenotype (%) [3]: 71.01% and 54.55% | Total Cell Count [3]: 274 and 137 | Population Apoptotic (%) [4]: 64.24% and 88.24% | Population Fragmented Nuclei (%) [4]: 1.89% and 7.03% | Population Healthy Nuclei (%) [4]: 2.84% and 0% | Population Hoechst High Intensity Objects (%) [4]: 0% | Population Membrane Permeable-Phenotype (%) [4]: 0% | Population Mitochondria Different-Phenotype (%) [4]: 88.89% | Population Normal (%) [4]: 100% | Population Pyknosed Nuclei (%) [4]: 95.27% and 92.97% | Population Tubulin-Different-Phenotype (%) [4]: 100% | Total Cell Count [4]: 317 and 128 | Population Apoptotic (%) [5]: 27.27% and 48.81% | Population Fragmented Nuclei (%) [5]: 2.27% and 3.2% | Population Healthy Nuclei (%) [5]: 75% and 29.6% | Population Hoechst High Intensity Objects (%) [5]: 0.21% and 1.57% | Population Membrane Permeable-Phenotype (%) [5]: 1.38% and 2.7% | Population Mitochondria Different-Phenotype (%) [5]: 68.6% and 81.08% | Population Mitotic Cells (%) [5]: 72.73% and 51.19% | Population Normal (%) [5]: 99.79% and 98.43% | Population Pyknosed Nuclei (%) [5]: 22.73% and 67.2% | Population Apoptotic (%) [6]: 62.54% and 87.16% | Population Fragmented Nuclei (%) [6]: 1.6% and 9.02% | Population Healthy Nuclei (%) [6]: 7.99% and 9.02% | Population Hoechst High Intensity Objects (%) [6]: 0% | Population Membrane Permeable-Phenotype (%) [6]: 0% and 8.33% | Population Mitochondria Different-Phenotype (%) [6]: 92% and 91.67% | Population Mitotic Cells (%) [6]: 37.46% and 12.84% | Population Normal (%) [6]: 100% | Population Pyknosed Nuclei (%) [6]: 90.42% and 81.95% | Population Tubulin-Different-Phenotype (%) [6]: 52% and 91.67% | Total Cell Count [6]: 313 and 133

C=CC(=O)Nc1cc(Nc2nccc(-n3cc(CN(C)C)c(-c4ccccc4)n3)n2)c(OC)cc1N1CCOCC1 [LAZERTINIB]
Population Apoptotic (%) [1]: 14.72% and 15.96% | Population Fragmented Nuclei (%) [1]: 1.35% and 8.26% | Population Hoechst High Intensity Objects (%) [1]: 0.67% and 0% | Population Membrane Permeable-Phenotype (%) [1]: 0.77% and 5.88% | Population Mitochondria Different-Phenotype (%) [1]: 33.85% and 11.76% | Population Mitotic Cells (%) [1]: 85.28% and 84.04% | Population Normal (%) [1]: 99.33% and 100% | Population Pyknosed Nuclei (%) [1]: 54.88% and 77.69% | Population Tubulin-Different-Phenotype (%) [1]: 31.54% and 82.35% | Total Cell Count [1]: 299 and 121 | Population Apoptotic (%) [2]: 22.22% and 29.59% | Population Fragmented Nuclei (%) [2]: 3.83% and 10% | Population Healthy Nuclei (%) [2]: 22.97% and 8.33% | Population Hoechst High Intensity Objects (%) [2]: 0.48% and 0% | Population Membrane Permeable-Phenotype (%) [2]: 0% | Population Mitochondria Different-Phenotype (%) [2]: 47.92% and 60% | Population Mitotic Cells (%) [2]: 77.78% and 70.41% | Population Normal (%) [2]: 99.52% and 100% | Population Pyknosed Nuclei (%) [2]: 73.21% and 81.67% | Population Tubulin-Different-Phenotype (%) [2]: 75% and 80% | Total Cell Count [2]: 210 and 120 | Population Apoptotic (%) [3]: 15.83% and 31.58% | Population Fragmented Nuclei (%) [3]: 1.82% and 4.92% | Population Hoechst High Intensity Objects (%) [3]: 0.45% and 0% | Population Membrane Permeable-Phenotype (%) [3]: 3.41% and 4.76% | Population Mitochondria Different-Phenotype (%) [3]: 36.18% and 52.38% | Population Mitotic Cells (%) [3]: 84.17% and 68.42% | Population Normal (%) [3]: 99.55% and 100% | Population Pyknosed Nuclei (%) [3]: 31.59% and 77.87% | Population Tubulin-Different-Phenotype (%) [3]: 50.85% and 47.62% | Population Apoptotic (%) [4]: 46.43% and 51.06% | Population Fragmented Nuclei (%) [4]: 3.95% and 6.25% | Population Healthy Nuclei (%) [4]: 22.37% and 9.82% | Population Hoechst High Intensity Objects (%) [4]: 1.3% and 0% | Population Membrane Permeable-Phenotype (%) [4]: 1.96% and 0% | Population Mitotic Cells (%) [4]: 53.57% and 48.94% | Population Normal (%) [4]: 98.7% and 100% | Population Pyknosed Nuclei (%) [4]: 73.68% and 83.93% | Population Tubulin-Different-Phenotype (%) [4]: 100% and 54.55% | Total Cell Count [4]: 231 and 112 | Population Apoptotic (%) [5]: 12.5% and 24.32% | Population Fragmented Nuclei (%) [5]: 3.16% and 5.04% | Population Healthy Nuclei (%) [5]: 82.41% and 41.73% | Population Hoechst High Intensity Objects (%) [5]: 0.11% and 1.42% | Population Membrane Permeable-Phenotype (%) [5]: 7.11% and 0% | Population Mitochondria Different-Phenotype (%) [5]: 43.78% and 63.79% | Population Mitotic Cells (%) [5]: 87.5% and 75.68% | Population Normal (%) [5]: 99.89% and 98.58% | Population Apoptotic (%) [6]: 50% and 19.23% | Population Fragmented Nuclei (%) [6]: 1.89% and 5.38% | Population Healthy Nuclei (%) [6]: 64.67% and 34.62% | Population Hoechst High Intensity Objects (%) [6]: 0% | Population Membrane Permeable-Phenotype (%) [6]: 9.27% and 0% | Population Mitochondria Different-Phenotype (%) [6]: 73.66% and 40% | Population Mitotic Cells (%) [6]: 50% and 80.77% | Population Normal (%) [6]: 100% | Population Pyknosed Nuclei (%) [6]: 33.44% and 60% | Total Cell Count [6]: 317 and 130

— ChEMBL document CHEMBL5724801, “EUbOPEN Chemogenomics Library - Multiplex” (2024)
